Reference: ChEMBL document CHEMBL2146464, “Structure-activity relationship study of nitrosopyrimidines acting as antifungal agents” (Bioorg Med Chem, 2012)
Converted amounts (≈) assume the structure as drawn.

Tests used:
Format in all cases: functional
[1] = tested on: Trichophyton mentagrophytes; experiment: Antifungal activity against Trichophyton mentagrophytes ATCC 9972 by NCCLS broth microdilution method; details: read-out: MIC100
Summary of the method: (§1)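 MIC by broth microdilution per NCCLS M27-A3/M38-A2 in RPMI-1640 buffered to pH 7.0 with MOPS. Twofold dilutions from 250–0.98 µg/mL, final DMSO ≤1%. Inoculum 1–5 × 10³ CFU/mL. Incubated in a moist dark chamber, 30 °C for Aspergillus and 28–30 °C for dermatophytes. Read visually when control growth allowed. Endpoint is the lowest concentration giving total inhibition of visible growth (MIC100).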

[2] = tested on: Trichophyton rubrum; experiment: Antifungal activity against Trichophyton rubrum CCC 110 by NCCLS broth microdilution method; details: read-out: MIC100; summary of the method: as §1
[3] = tested on: Aspergillus flavus; experiment: Antifungal activity against Aspergillus flavus ATCC 9170 by NCCLS broth microdilution method; details: read-out: MIC100; summary of the method: as §1
[4] = tested on: Candida tropicalis; experiment: Antifungal activity against Candida tropicalis by microplate reader analysis
[5] = tested on: Cryptococcus neoformans; experiment: Antifungal activity against Cryptococcus neoformans ATCC 32264 after 48 hrs by microplate reader analysis; details: ATCC 32264, 48 h
Summary of the method: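 Microplate growth-inhibition assay in RPMI-1640, compound at final 250–0.98 µg/mL (DMSO ≤1%). Inoculum 1–5 × 10³ CFU/mL. Sterility and DMSO growth controls included. Percent inhibition is computed from blank-corrected OD relative to the growth control, tested in duplicate.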

[6] = tested on: Nannizzia gypsea; experiment: Antifungal activity against Microsporum gypseum CCC 115 by NCCLS broth microdilution method; details: read-out: MIC100; summary of the method: as §1
[7] = tested on: Candida albicans; experiment: Antifungal activity against Candida albicans ATCC 10231 after 48 hrs by NCCLS broth microdilution method; details: ATCC 10231, 48 h, read-out: MIC100
Summary of the method: (§2)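 Yeast MIC by NCCLS M27-A3 broth microdilution in RPMI-1640 buffered to pH 7.0 with MOPS. Twofold dilutions of 250–0.98 µg/mL, final DMSO ≤1%. Inoculum 1–5 × 10³ CFU/mL. Incubated at 30 °C in a moist dark chamber. Read visually at 48 h. MIC100 is the lowest concentration with no visible growth versus drug-free control.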

[8] = tested on: Aspergillus niger; experiment: Antifungal activity against Aspergillus niger ATCC 9029 by NCCLS broth microdilution method; details: read-out: MIC100; summary of the method: as §1
[9] = tested on: Candida tropicalis; experiment: Antifungal activity against Candida tropicalis after 48 hrs by NCCLS broth microdilution method; details: read-out: MIC100; summary of the method: as §2
[10] = tested on: Candida albicans; experiment: Antifungal activity against Candida albicans ATCC 10231 after 24 hrs by microplate reader analysis; details: ATCC 10231, 24 h
Summary of the method: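 96-well RPMI-1640 wells with compound at final 250–0.98 µg/mL (DMSO ≤1%). Inoculum 100 µL, 1–5 × 10³ CFU/mL, 200 µL final. Each well includes growth (DMSO, no compound) and sterility controls. % inhibition = 100 − (CTW−SCW)/(GCW−SCW) × 100, run in duplicate.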

[11] = tested on: Aspergillus fumigatus; experiment: Antifungal activity against Aspergillus fumigatus ATCC 26934 by NCCLS broth microdilution method; details: read-out: MIC100; summary of the method: as §1
[12] = tested on: Cryptococcus neoformans; experiment: Antifungal activity against Cryptococcus neoformans ATCC 32264 after 48 hrs by NCCLS broth microdilution method; details: ATCC 32264, 48 h, read-out: MIC100; summary of the method: as §2

## C[C@@H]1[C@H](O)[C@@H](C)/C=C/C=C/C=C/C=C/C=C/C=C/C=C/[C@H](O[C@@H]2O[C@H](C)[C@@H](O)[C@H](N)[C@@H]2O)C[C@@H]2O[C@](O)(C[C@@H](O)C[C@@H](O)[C@H](O)CC[C@@H](O)C[C@@H](O)CC(=O)O[C@H]1C)C[C@H](O)[C@H]2C(=O)O [AMPHOTERICIN B]
[1]
  MIC: 0.06 µg/mL (≈ 0.0649 µM)
[2]
  MIC: 0.06 µg/mL (≈ 0.0649 µM)
[3]
  MIC: 0.49 µg/mL (≈ 0.53 µM)
[4]
  MIC50: 0.49 µg/mL (≈ 0.53 µM)
[5]
  MIC50: 0.98 µg/mL (≈ 1.06 µM)
[6]
  MIC: 0.12 µg/mL (≈ 0.13 µM)
[7]
  MIC: 0.98 µg/mL (≈ 1.06 µM)
[8]
  MIC: 0.49 µg/mL (≈ 0.53 µM)
[9]
  MIC: 0.98 µg/mL (≈ 1.06 µM)
[10]
  MIC50: 0.49 µg/mL (≈ 0.53 µM)
[11]
  MIC: 0.49 µg/mL (≈ 0.53 µM)
[12]
  MIC: 0.25 µg/mL (≈ 0.271 µM)
